The values that follow come from ChEMBL document CHEMBL3576817, “Synthesis and Evaluation of Conjugates of Novel TLR7 Inert Ligands as Self-Adjuvanting Immunopotentiators” (2015).

For experiment [1], the system named is Mus musculus. As to the kind of experiment: Immunostimulatory activity in C57BL/6 mouse assessed as increase in IFN-gamma level in serum at 0.18 umol, iv at 2 hrs by luminex bead microassay relative to control. It counts as functional, organism-based. The method in brief: (§1)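 C57BL/6 mice (n = 5 per group) received 0.18 μmol intravenously. Serum was collected at set times after injection, and IFN-γ and IL-12 were measured by Luminex assay against saline-treated controls. Data are mean ± SEM of two independent experiments.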

For experiment [2], the species on record is Mus musculus. As to the kind of experiment: Immunostimulatory activity in BALB/c mouse splenocytes assessed as induction of IFN-gamma production at 10 uM after 24 hrs by ELISA relative to GD2. It counts as functional, Splenocyte. An outline of the steps: (§2)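 Mouse splenocytes were seeded at 1 × 10^6/mL and incubated 24 h with serial dilutions of free ligand or conjugates. Antigen and conjugate concentrations were scaled for conjugation ratio: one-sixth for BSA, one-fifth for OVA and MSA, equal for MG7, one-quarter for thymosin. Supernatant IFN-γ and IL-12 were measured by ELISA and expressed as conjugated/free ligand ratios. Data are triplicates from one of three experiments.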

Experiment [3] concerns Mus musculus. As to the kind of experiment: Immunostimulatory activity in C57BL/6 mouse assessed as increase in IFN-gamma level in serum at 0.18 umol, iv after 2 to 48 hrs by luminex bead microassay relative to control. It counts as functional, organism-based. The method in brief:
as §1

For experiment [4], the species on record is Mus musculus. Briefly: Immunostimulatory activity in BALB/c mouse splenocytes assessed as induction of IL-12 production at 10 uM after 24 hrs by ELISA relative to GD2. It counts as functional, Splenocyte. The method in brief:
as §2
On the technique in general: In an ELISA, binding on a coated surface is turned into a signal by an enzyme label.

For experiment [5], the species on record is Mus musculus. As to the kind of experiment: Immunostimulatory activity in BALB/c mouse splenocytes assessed as induction of IL-12 production at 10 uM after 24 hrs by ELISA in presence of MG7 relative to GD2. It counts as functional, Splenocyte. The method in brief: as §2
Experiment [6] deals with T1, Toll-like receptor 7 (Mus musculus) (UniProt P58681).
T1 sequence (whole entry): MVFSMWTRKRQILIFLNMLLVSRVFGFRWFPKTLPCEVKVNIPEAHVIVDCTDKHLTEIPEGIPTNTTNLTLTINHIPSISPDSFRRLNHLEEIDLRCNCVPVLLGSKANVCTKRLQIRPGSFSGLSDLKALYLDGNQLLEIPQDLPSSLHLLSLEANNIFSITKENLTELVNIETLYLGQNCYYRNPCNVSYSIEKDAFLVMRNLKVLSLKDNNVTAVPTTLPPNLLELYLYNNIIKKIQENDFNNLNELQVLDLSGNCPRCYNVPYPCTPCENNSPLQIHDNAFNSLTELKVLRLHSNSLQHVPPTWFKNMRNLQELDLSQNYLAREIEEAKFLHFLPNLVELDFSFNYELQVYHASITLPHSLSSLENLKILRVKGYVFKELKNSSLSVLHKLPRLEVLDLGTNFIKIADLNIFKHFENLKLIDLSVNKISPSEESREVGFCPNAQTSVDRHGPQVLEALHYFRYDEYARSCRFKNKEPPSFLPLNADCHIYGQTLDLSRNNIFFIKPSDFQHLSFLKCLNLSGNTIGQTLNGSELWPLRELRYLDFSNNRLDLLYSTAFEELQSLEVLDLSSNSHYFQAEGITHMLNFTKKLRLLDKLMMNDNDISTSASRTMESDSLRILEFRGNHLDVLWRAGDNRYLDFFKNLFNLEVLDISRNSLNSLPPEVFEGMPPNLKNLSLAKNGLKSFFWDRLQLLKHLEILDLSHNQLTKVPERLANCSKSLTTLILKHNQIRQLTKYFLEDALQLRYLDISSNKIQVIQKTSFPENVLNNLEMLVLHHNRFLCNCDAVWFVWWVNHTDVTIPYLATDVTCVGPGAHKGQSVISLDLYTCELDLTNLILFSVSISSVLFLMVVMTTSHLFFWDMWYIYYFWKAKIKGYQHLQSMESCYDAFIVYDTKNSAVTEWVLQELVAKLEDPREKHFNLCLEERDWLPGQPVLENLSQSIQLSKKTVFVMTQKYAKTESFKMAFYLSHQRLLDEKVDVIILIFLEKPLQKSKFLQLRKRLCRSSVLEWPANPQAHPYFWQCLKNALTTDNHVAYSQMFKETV
As to the kind of experiment: Agonist activity at TLR7 in mouse BMDM assessed as increase in IL-12 production at 2 uM after 24 hrs by ELISA in presence of thymosin. The method in brief:
(§3)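 BMDM from wild-type or TLR7−/− mice were seeded at 1 × 10^6/mL. They were incubated 24 h with 2 μM antigen conjugates, with the free ligand at 10 μM. IL-12 in culture supernatants was measured by ELISA. Data are mean ± SEM of triplicates from one of three independent experiments. Only material with endotoxin <5 EU/mg was used.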

In experiment [7] the target is T1, Toll-like receptor 7 (Mus musculus). Briefly: Agonist activity at TLR7 in mouse BMDM assessed as increase in IL-12 production at 2 uM after 24 hrs by ELISA in presence of OVA. The method in brief: as §3
The species named for experiment [8] is Mus musculus. Briefly: Immunostimulatory activity in BALB/c mouse splenocytes assessed as induction of IL-12 production at 10 uM after 24 hrs by ELISA in presence of thymosin relative to GD2. It counts as functional, Splenocyte. An outline of the steps:
as §2

Experiment [9] is filed under the species Mus musculus. As to the kind of experiment: Immunostimulatory activity in BALB/c mouse splenocytes assessed as induction of IFN-gamma production at 10 uM after 24 hrs by ELISA in presence of thymosin relative to GD2. It counts as functional, Splenocyte. An outline of the steps:
as §2

The species named for experiment [10] is Mus musculus. As to the kind of experiment: Immunostimulatory activity in BALB/c mouse splenocytes assessed as induction of IFN-gamma production at 10 uM after 24 hrs by ELISA in presence of BSA relative to GD2. It counts as functional, Splenocyte. An outline of the steps:
as §2

The test system of experiment [11] is Mus musculus. Briefly: Immunostimulatory activity in C57BL/6 mouse assessed as increase in IgG2a level in serum at 0.83 nmol, sc administered every 7 days measured up to 30 days by ELISA in presence of BSA. It counts as functional, organism-based. An outline of the steps: (§4)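 Mice were immunized with antigen, free ligand or conjugate, and serum was collected every 7 days from day 0 to day 30. BSA- or OVA-specific IgG1 and IgG2a were measured by ELISA. Data are mean ± SEM of triplicate from one of three independent experiments.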

The subject of experiment [12] is Mus musculus. As to the kind of experiment: Immunostimulatory activity in C57BL/6 mouse assessed as increase in IFN-gamma level in serum at 0.18 umol, iv after 2 to 6 hrs by luminex bead microassay in presence of thymosin relative to control. It counts as functional, organism-based. An outline of the steps: as §1
The test system of experiment [13] is Mus musculus. Briefly: Immunostimulatory activity in C57BL/6 mouse assessed as increase in IFN-gamma level in serum at 0.18 umol, iv after 2 to 6 hrs by luminex bead microassay in presence of MSA relative to control. It counts as functional, organism-based. The method in brief: as §1
The subject of experiment [14] is Mus musculus. As to the kind of experiment: Immunostimulatory activity in C57BL/6 mouse assessed as increase in IgG1 level in serum at 1 nmol, sc administered every 7 days measured up to 30 days by ELISA in presence of OVA. It counts as functional, organism-based. An outline of the steps: as §4
The species named for experiment [15] is Mus musculus. Briefly: Immunostimulatory activity in BALB/c mouse splenocytes assessed as induction of IFN-gamma production at 10 uM after 24 hrs by ELISA in presence of MG7 relative to GD2. It counts as functional, Splenocyte. An outline of the steps: as §2
Experiment [16] relates to Mus musculus. As to the kind of experiment: Immunostimulatory activity in C57BL/6 mouse assessed as increase in IgG1 level in serum at 5 nmol, sc administered every 7 days measured up to 30 days by ELISA. It counts as functional, organism-based. An outline of the steps: as §4
The species entered for experiment [17] is Mus musculus. As to the kind of experiment: Immunostimulatory activity in BALB/c mouse splenocytes assessed as induction of IL-12 production at 10 uM after 24 hrs by ELISA in presence of OVA relative to GD2. It counts as functional, Splenocyte. The method in brief:
as §2

The test system of experiment [18] is Mus musculus. As to the kind of experiment: Immunostimulatory activity in C57BL/6 mouse assessed as increase in IgG2a level in serum at 5 nmol, sc administered every 7 days measured up to 30 days by ELISA. It counts as functional, organism-based. The method in brief:
as §4

Experiment [19] has as its target T1, Toll-like receptor 7 (Mus musculus). As to the kind of experiment: Agonist activity at TLR7 in mouse BMDM assessed as increase in IL-12 production at 2 uM after 24 hrs by ELISA in presence of MSA. The method in brief:
as §3

In experiment [20] the test system is Mus musculus. Briefly: Immunostimulatory activity in C57BL/6 mouse assessed as increase in IgG2a level in serum at 1 nmol, sc administered every 7 days measured up to 30 days by ELISA in presence of OVA. It counts as functional, organism-based. The method in brief:
as §4

For experiment [21], the species on record is Mus musculus. As to the kind of experiment: Immunostimulatory activity in BALB/c mouse splenocytes assessed as induction of IFN-gamma production at 10 uM after 24 hrs by ELISA in presence of OVA relative to GD2. It counts as functional, Splenocyte. An outline of the steps:
as §2

Experiment [22] is filed under the species Mus musculus. As to the kind of experiment: Immunostimulatory activity in BALB/c mouse splenocytes assessed as induction of IL-12 production at 10 uM after 24 hrs by ELISA in presence of BSA relative to GD2. It counts as functional, Splenocyte. An outline of the steps: as §2
The test system of experiment [23] is Mus musculus. As to the kind of experiment: Immunostimulatory activity in C57BL/6 mouse assessed as increase in IgG1 level in serum at 0.83 nmol, sc administered every 7 days measured up to 30 days by ELISA in presence of BSA. It counts as functional, organism-based. An outline of the steps:
as §4

Experiment [24] deals with T1, Toll-like receptor 7 (Mus musculus). Briefly: Agonist activity at TLR7 in mouse BMDM assessed as increase in IL-12 production at 2 uM after 24 hrs by ELISA in presence of MG7. An outline of the steps:
as §3

Experiment [25] has as its system Mus musculus. As to the kind of experiment: Immunostimulatory activity in C57BL/6 mouse assessed as increase in IFN-gamma level in serum at 0.18 umol, iv after 2 to 6 hrs by luminex bead microassay in presence of BSA relative to control. It counts as functional, organism-based. The method in brief: as §1
For experiment [26], the system named is Mus musculus. Briefly: Immunostimulatory activity in C57BL/6 mouse assessed as increase in IFN-gamma level in serum at 0.18 umol, iv after 2 to 6 hrs by luminex bead microassay in presence of MG7 relative to control. It counts as functional, organism-based. The method in brief:
as §1

For experiment [27], the species on record is Mus musculus. Briefly: Immunostimulatory activity in BALB/c mouse splenocytes assessed as induction of IFN-gamma production at 10 uM after 24 hrs by ELISA in presence of MSA relative to GD2. It counts as functional, Splenocyte. The method in brief:
as §2

In experiment [28] the target is T1, Toll-like receptor 7 (Mus musculus). Briefly: Agonist activity at TLR7 in mouse BMDM assessed as increase in IL-12 production at 2 uM after 24 hrs by ELISA in presence of BSA. The method in brief: as §3
The species named for experiment [29] is Mus musculus. Briefly: Immunostimulatory activity in BALB/c mouse splenocytes assessed as induction of IL-12 production at 10 uM after 24 hrs by ELISA in presence of MSA relative to GD2. It counts as functional, Splenocyte. An outline of the steps: as §2
Experiment [30] deals with Mus musculus. Briefly: Immunostimulatory activity in C57BL/6 mouse assessed as increase in IFN-gamma level in serum at 0.18 umol, iv after 2 to 6 hrs by luminex bead microassay in presence of OVA relative to control. It counts as functional, organism-based. An outline of the steps:
as §1

The source made the active and inactive calls. No cut-off for these calls is given here.

For the compound `COCCOc1nc(N)c2nc(O)n(Cc3ccc(C=O)cc3)c2n1`, in the experiment with Mus musculus [1], the outcome was Active. For the same compound, the “fold change (FC)” value in the experiment listed under Mus musculus [2] worked out at 524; in the experiment filed under Mus musculus [4], 61. In addition, the outcome with Mus musculus [3] was inactive.
Regarding `COCCOc1nc(N)c2nc(O)n(CCCC(=O)O)c2n1`, the “fold change (FC)” value in the experiment filed under Mus musculus [5] came out at 52; in the experiment listed under Mus musculus [8], 409; in the experiment listed under Mus musculus [9], 1511; in the experiment filed under Mus musculus [10], 488; in the experiment listed under Mus musculus [15] it was 550; in the experiment filed under Mus musculus [17], 175. Further, the “fold change (FC)” value in the experiment listed under Mus musculus [21] is recorded as 73; in the experiment filed under Mus musculus [22] it was 16; in the experiment filed under Mus musculus [27], 575; in the experiment listed under Mus musculus [29] it was 42. In addition, the outcome (in [6]; in [7]; in the experiment with Mus musculus [11]; in the experiment with Mus musculus [12]; with Mus musculus [13]; with Mus musculus [14]) was Active. Further, the outcome (in experiment [19]; in the experiment on Mus musculus [20]; in the experiment on Mus musculus [23]; in [24]; in the experiment on Mus musculus [25]; with Mus musculus [26]) was Active. Further, the result (in experiment [28]; in the experiment with Mus musculus [30]) was Active. The outcome with Mus musculus [3], in the experiment on Mus musculus [16] and in the experiment on Mus musculus [18] was inactive.
